Data as given in ChEMBL document CHEMBL4765346, “Inhibitor design to target a unique feature in the folate pocket of Staphylococcus aureus dihydrofolate reductase” (Eur J Med Chem, 2020).
≈ marks a conversion by molar mass, not a printed value. Calls of active or inactive are those of the source. The rule behind the calls is not given here.

Assays:
Staphylococcus aureus [1] = test: Antibacterial activity against Staphylococcus aureus ATCC 29213 assessed as inhibition of bacterial growth incubated for 18 hrs by spectrophotometric method; format: functional
How it was run: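 Racemic compounds tested against standardized S. aureus strain 29213 cultures following CLSI procedure; MIC recorded; n = 2 independent assays, each with duplicate technical replicates.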

[2] = (§1) Inhibition of recombinant Staphylococcus aureus DHFR expressed in Escherichia coli BL21 (DE3) using dihydrofolate as substrate and NADPH as cofactor incubated for 2.8 mins
How it was run: (§2)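 Recombinant S. aureus DHFR expressed in E. coli BL21 (DE3). Reaction reconstituted with NADPH and varied inhibitor concentrations (racemates, diluted from 10 mM DMSO stock), started by adding dihydrofolate. Run at 30 °C, rate followed 2.8 min over linear range. 50% activity point from 4-parameter fit of rate vs concentration. IC50 converted to Ki by Cheng-Prusoff using previously measured KM. n ≥ 3 independent assays, duplicate technical replicates.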

Staphylococcus aureus [3] = test: as §1; how it was run: as §2

Structure (SMILES)	MIC (Staphylococcus aureus [1]) [µg/mL]	inhibition (Staphylococcus aureus [3])	Ki [2] [nM]
COc1cc(Cc2cnc(N)nc2N)cc(/C=C/C(=O)N2N=Cc3ccccc3C2c2ccc(C)cc2)c1OC (configuration not stated)	0.046 (≈ 0.086 µM)	inactive	
COc1cc(Cc2cnc(N)nc2N)cc(/C=C/C(=O)N2N=Cc3ccccc3C2C2CCCCC2)c1OC (configuration not stated)		Active	
COc1cc2c(cc1OC)C(C1CC1)N(C(=O)/C=C/c1cc(Cc3cnc(N)nc3N)cc(OC)c1OC)N=C2 (racemic)	1 (≈ 1.84 µM)		0.7
COc1cc(Cc2cnc(N)nc2N)cc(/C=C/C(=O)N2N=Cc3ccccc3C2c2ccccc2)c1OC (configuration not stated)		Active	
COc1ccc(CC2c3ccccc3C=NN2C(=O)/C=C/c2cc(Cc3cnc(N)nc3N)cc(OC)c2OC)cc1 (configuration not stated)			1.2
CCCC1c2ccccc2C=NN1C(=O)/C=C/c1cc(Cc2cnc(N)nc2N)cc(OC)c1OC (configuration not stated)	0.0625 (≈ 0.128 µM)		1.2

Now from value to compound, other results behind:

MIC (Staphylococcus aureus [1]) [µg/mL]	inhibition (Staphylococcus aureus [3])	Structure (SMILES)	Ki [2] [nM]
0.5 (≈ 0.972 µM)		CCCC1c2cc(C)c(C)cc2C=NN1C(=O)/C=C/c1cc(Cc2cnc(N)nc2N)cc(OC)c1OC (racemic)	1.2
	Active	COc1cc(Cc2cnc(N)nc2N)cc(/C=C/C(=O)N2N=Cc3ccccc3C2C=C(C)C)c1OC (configuration not stated)	
	Active	COc1cc(Cc2cnc(N)nc2N)cc(/C=C/C(=O)N2N=Cc3ccccc3C2CCC(F)(F)F)c1OC (configuration not stated)	
0.188 (≈ 0.385 µM)	Active	COc1cc(Cc2cnc(N)nc2N)cc(/C=C/C(=O)N2N=Cc3ccccc3C2C(C)C)c1OC (configuration not stated)	
1 (≈ 1.83 µM)		CCCC1c2cc(OC)c(OC)cc2C=NN1C(=O)/C=C/c1cc(Cc2cnc(N)nc2N)cc(OC)c1OC (racemic)	1.1
0.25 (≈ 0.456 µM)		COc1cc(Cc2cnc(N)nc2N)cc(/C=C/C(=O)N2N=Cc3ccccc3C2Cc2ccc(C)cc2)c1OC (configuration not stated)	2.3
	Active	COc1cc(Cc2cnc(N)nc2N)cc(/C=C/C(=O)N2N=Cc3ccccc3C2CC(C)C)c1OC (configuration not stated)	
	inactive	CCC(CC)C1c2ccccc2C=NN1C(=O)/C=C/c1cc(Cc2cnc(N)nc2N)cc(OC)c1OC (configuration not stated)	
	inactive	COc1cc(Cc2cnc(N)nc2N)cc(/C=C/C(=O)N2N=Cc3ccccc3C2c2cc(C)cc(C)c2)c1OC (configuration not stated)	
